Data from ChEMBL document CHEMBL1154614, “Synthesis and evaluation of stable bidentate transition metal complexes of 1-(chloromethyl)-5-hydroxy-3-(5,6,7-trimethoxyindol-2-ylcarbonyl)-2,3-dihydro-1H-pyrrolo[3,2-f]quinoline (seco-6-azaCBI-TMI) as hypoxia selective cytotoxins” (J Med Chem, 2009).
pIC50: −log10 of the molar value.

Assays:
A549 [1] = experiment: Cytotoxicity against human A549 cells after 4 hrs under aerobic conditions; type: functional, cell-based; conditions: A549, 4 h
How it was run: (§1)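 Attached log-phase cells exposed to compound for 4 h under aerobic conditions; compounds formulated in DMSO, final DMSO <1%. IC50 = concentration giving 50% inhibition of cell proliferation. Mean ± SEM of >2 determinations.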

SK-OV-3 [2] = experiment: Cytotoxicity against human SKOV3 cells after 4 hrs under aerobic conditions; type: functional, cell-based; conditions: SK-OV-3, 4 h; how it was run: as §1
[3] = Cytotoxicity against mouse EMT6V cells after 4 hrs under aerobic conditions; type: functional, cell-based; how it was run: as §1
[4] = Solubility in alpha-MEM in presence of FCS; type: physicochemical; conditions: alpha-MEM with FCS
UV4 = experiment: Cytotoxicity against hamster UV4 cells after 4 hrs under aerobic conditions; type: cell-based; conditions: Cricetulus griseus, UV4, 4 h; how it was run: as §1
SK-OV-3 [5] = experiment: Hypoxic cytotoxicity ratio, ratio of IC50 for human SKOV3 cells under aerobic condition to IC50 for human SKOV3 cells after 4 hrs under hypoxic condition; type: functional
How it was run: (§2)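 Attached log-phase cells given 4 h compound exposure in parallel under oxic and hypoxic conditions; compounds in DMSO, final DMSO <1%. IC50 for inhibition of cell proliferation. Ratio = aerobic IC50/hypoxic IC50, calculated within each experiment.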

CHO-AA8 = experiment: Cytotoxicity against hamster AA8 cells after 4 hrs under aerobic conditions; type: cell-based; conditions: Cricetulus griseus, CHO-AA8, 4 h; how it was run: as §1
A549 [6] = experiment: Hypoxic cytotoxicity ratio, ratio of IC50 for human A549 cells under aerobic condition to IC50 for human A549 cells after 4 hrs under hypoxic condition; type: functional; how it was run: as §2

Row | SMILES | pIC50 (A549 [1]) | pIC50 (SK-OV-3 [2]) | pIC50 [3] | solubility [4] [µM] | pIC50 (UV4) | Ratio IC50 (SK-OV-3 [5]) | pIC50 (CHO-AA8) | Ratio IC50 (A549 [6])
1 | CN(C)CCOc1ccc2[nH]c(C(=O)N3CC(CCl)c4c3cc(O)c3ncccc43)cc2c1 (stereo not given) | 8.89 | 8.16 | 9.13 | 32 | 8.77 | 0.56 | 8.36 | 1.11
2 | COc1ccc(/C=C/C(=O)N2CC(CCl)c3c2cc(O)c2ncccc32)cc1 (stereo not given) | 10.05 | 9.54 | – | 40 | – | – | – | –
3 | COc1ccc(/C=C/C(=O)N2CC(CCl)c3c2cc(O)c2ncccc32)cc1O (stereo not given) | 9.74 | 9.77 | – | 110 | – | – | – | –
4 | COc1cc2cc(C(=O)N3C[C@@H](CCl)c4c3cc(O)c3ncccc43)[nH]c2c(OC)c1OC | 10.40 | 9.96 | 10.52 | – | 10.40 | – | 10.15 | –
5 | CN(C)CCOc1ccc(/C=C/C(=O)N2CC(CCl)c3c2cc(O)c2ncccc32)cc1 (stereo not given) | 9.04 | 8.72 | 9.24 | 860 | 9.14 | 0.65 | 8.59 | 0.86
6 | COc1ccc2[nH]c(C(=O)N3CC(CCl)c4c3cc(O)c3ncccc43)cc2c1 (stereo not given) | 10.10 | 9.57 | – | 110 | – | 0.91 | – | 1.51
7 | COc1cc2cc(C(=O)N3C[C@H](CCl)c4c3cc(O)c3ncccc43)[nH]c2c(OC)c1OC | 8.06 | 8.07 | 8.14 | – | 8.34 | – | 7.66 | –
8 | COc1cc2cc(C(=O)N3CC(CCl)c4c3cc(O)c3ncccc43)[nH]c2c(OC)c1OC (racemic) | 10.22 | 9.59 | 10.30 | 30 | 10.15 | 0.69 | 9.85 | 0.76
